# Only some compounds are listed: those with a hit (about 3.1% of all), similar ones and a draw of the others.
# hERG rescue: compounds protecting human hERG from proarrhythmic drug block; Q12809; CHO-hERG, FluxOR thallium flux, dofetilide IC70 present; activation (rescue from dofetilide block), less the hit threshold, % at 10 µM; actives 0.51% (n = 310,000);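 active means activation above the mean of controls blocked by dofetilide plus 5 SD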;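 further: thallium influx through hERG after potassium depolarization seen as dye fluorescence rise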
# KCNK9 inh: blocks the human KCNK9 two-pore domain potassium channel; actives 1.2% (n = 310,000); B-score at 10 µM; HEK293 KCNK9, FluxOR thallium flux fluorescence; hits give low values; Q9NPC2;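 active means ratio B-score over 3 SD below the library mean, with starting fluorescence within 5 SD of its mean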;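 further: negative B-score means less thallium flux so channel inhibition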
# Target sequence (Q9NPC2 whole entry, looked up, the tested form may be a part): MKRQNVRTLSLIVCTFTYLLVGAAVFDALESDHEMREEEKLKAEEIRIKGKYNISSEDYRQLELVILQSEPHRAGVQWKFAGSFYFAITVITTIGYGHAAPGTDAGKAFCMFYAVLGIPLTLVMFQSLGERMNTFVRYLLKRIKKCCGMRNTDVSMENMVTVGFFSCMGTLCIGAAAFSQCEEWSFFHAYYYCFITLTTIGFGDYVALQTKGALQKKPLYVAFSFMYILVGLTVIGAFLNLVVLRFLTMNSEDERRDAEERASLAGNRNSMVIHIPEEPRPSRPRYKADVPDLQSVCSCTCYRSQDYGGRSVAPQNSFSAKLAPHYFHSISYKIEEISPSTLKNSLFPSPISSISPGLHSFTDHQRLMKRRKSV
# KCNQ1 inh: human KCNQ1 channel inhibition; B-score at 10 µM; AID 2642; P51787; actives 1.3% (n = 310,000); CHO-K1 KCNQ1, FluxOR thallium flux fluorescence; hits give high values;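 active means compounds whose thallium flux B-score, printed positive for inhibition, exceeds three library SD while starting fluorescence stays within three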;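 further: channel opened by potassium depolarization with thallium stimulus after 20 min compound exposure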
# KCNQ1 pot: human KCNQ1 channel potentiation or activation; P51787; CHO-K1 KCNQ1, thallium flux FluxOR fluorescence; hits give high values; B-score at 10 µM; actives 0.35% (n = 310,000); AID 2648;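 active means fluorescence ratio B-score, a plate-corrected score, at least three library SD, with initial intensity B-score within 5 SD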
#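 Doses: Single concentration per compound, DMSO matched to controls | Test system: KCNQ1-transfected CHO-K1 cells | Timing: 90 min dye loading and 20 min compound exposure, both at room temperature | Measured by: Kinetic FluxOR thallium fluorescence, 10-s 1-Hz baseline, 110-s post-stimulus read | Medium: Assay buffer with matched DMSO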
# KCNK3 block: human KCNK3 channel inhibition, primary screen; O14649; CHO-KCNK3 thallium flux, FluxOR fluorescence; hits give low values; B-score at 10 µM; actives 0.84% (n = 340,000); AID 602410;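 active means B-score under library mean minus 4 SD, starting fluorescence ratio at most library mean plus 5 SD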;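 further: more negative B-score means stronger inhibition of thallium flux through KCNK3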
# KCNK9 inh conf: confirmation of human KCNK9 potassium channel inhibitors. shares compounds with KCNK9 inh. HEK293 KCNK9 cells, FluxOR thallium flux fluorescence. inhibition, % at 10 µM. actives 43% (n = 4,900);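 active means thallium signal inhibited by more than 5 SD of the compound-free buffer control wells, on both duplicate plates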;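 further: 0% = assay buffer control wells without compound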
# Kir2-1 spec: tests whether KCNK9 modulators also affect mouse Kir2.1 | Kir2.1 cells, FluxOR thallium flux fluorescence | AID 492993 | actives 4% (n = 4,900) | shares compounds with KCNK9 inh | inhibition, % at 10 µM;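 active means thallium signal drop more than 5 SD beyond the mean of the no-compound control wells, seen in both duplicate plates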;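 further: signal is fluorescence rise after thallium addition divided by baseline fluorescence; plate controls were assay buffer only for no effect and full block by chlorpromazine control for full effect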
# HEK293 Tl ctr: second check of KCNK9 modulator effects in non-induced HEK293 cells. inhibition, % at 10 µM. shares compounds with KCNK9 inh. FluxOR thallium flux. actives 40% (n = 4,900);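 active means thallium signal drop beyond 5 SD of the untreated control mean, on both duplicate plates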;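 further: plate controls were buffer only IC0 wells for no effect and SID17386958 at its maximal inhibitory level for full effect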
# * hit, by the source's call; i = inactive; nt = not tested or not shown.
SMILES,hERG rescue,KCNK9 inh,KCNQ1 inh,KCNQ1 pot,KCNK3 block,KCNK9 inh conf,Kir2-1 spec,HEK293 Tl ctr
CCOc1ccc(/C=C2\SC(=S)N(CCC(=O)Nc3cccc(C(=O)O)c3)C2=O)cc1,-10,i,i,i,i,i,i,i
C=CCN1C(=O)CSc2ccc(C(=O)NC3CCCCC3)cc21,-3,i,i,i,i,nt,nt,nt
CC(C(=O)NCc1cccc(Cl)c1)N1C(=O)c2ccccc2C1=O (centres undefined),-1,i,i,i,i,nt,nt,nt
CC(=O)NN1C(=O)/C(=C2/Sc3ccc(Cl)cc3N2C)SC1=S,-7,i,i,i,i,nt,nt,nt
CCOC(=O)c1c(C)oc2ccc(NS(=O)(=O)c3ccc4c5c(cccc35)C(=O)N4)cc12,-11,-10*,i,i,i,36%*,i,i
COc1ccc(S(=O)(=O)N2CCC(C(=O)Nc3ccc(S(=O)(=O)N4CCCC4)cc3)CC2)cc1OC,-18,i,i,i,i,nt,nt,nt
CC[N+]1(C)[C@@H]2CC[C@H]1CC(OC(=O)[C@H]1CCC(C(=O)OC3C[C@H]4CC[C@@H](C3)[N+]4(C)CC)(c3ccccc3)c3ccccc31)C2 (some centres undefined),nt,nt,nt,nt,i,nt,nt,nt
CC(C)(C)c1cc(-c2csc(Nc3ccccc3)[n+]2Cc2ccc(C(=O)O)cc2)cc(C(C)(C)C)c1O,-10,i,i,15*,i,i,i,i
O=C1NN(c2ccc(F)c(Cl)c2)C(=O)/C1=C\c1cccc(OC(=O)c2cccs2)c1,-11,i,i,i,i,i,i,i
O=C1c2ccccc2C2=Nc3ccccc3SC(c3ccc(Cl)cc3)C12 (centres undefined),-12,-13*,i,i,i,46%*,i,34%*
CCOC(=O)C(C(C)=O)c1c(Br)c(O)c(O)c2c(C(=O)c3ccc(C)cc3)coc12 (centres undefined),-9,-15*,9*,i,i,70%*,i,46%*
COc1ccc(NS(=O)(=O)c2ccc3nc(COc4ccc5ccccc5c4)[nH]c3c2)cc1,-8,i,i,i,i,nt,nt,nt
COC(=O)CNc1nc(Cl)nc(NC2CCCCC2)n1,-2,i,i,i,i,nt,nt,nt
Cc1cc(Cl)ccc1OCC(=O)N1CCCN(C(=O)COc2ccc(Cl)cc2C)CC1,-14,i,i,i,i,nt,nt,nt
CN(C(=O)c1cc(COc2ccc(F)cc2Cl)on1)C1CCCc2ccccc21 (centres undefined),-9,i,i,i,i,i,i,24%*
CCNc1nc(CN2CCOCC2)nc2sc3c(c12)CCC3,-5,i,i,i,i,nt,nt,nt
CC(C)(C)c1ccc(Cn2c(=N)n(CC(O)c3ccco3)c3ccccc32)cc1 (centres undefined),-32,-11*,9*,i,-12*,40%*,43%*,26%*
O=C(CN1C(=O)NC2(CCCC2)C1=O)Nc1ccc(F)c([N+](=O)[O-])c1,-5,i,i,i,i,nt,nt,nt
CCC(=O)Nc1cccc(-c2nnc(-c3ccccc3)o2)c1,-18,i,i,i,i,nt,nt,nt
O=C(NCCc1c[nH]c2ccccc12)c1ccc(Br)o1,nt,nt,nt,nt,i,nt,nt,nt
CC[C@]12c3[nH]c4ccc(OC)cc4c3CCN1C(=O)C(CC(=O)NCc1ccco1)C[C@@H]2C(=O)N1CCN(C(=O)c2ccco2)CC1 (some centres undefined),nt,nt,nt,nt,i,nt,nt,nt
COc1ccccc1NC(=O)C(C)N(C)CC(=O)Nc1cccc2ccccc12 (centres undefined),nt,nt,nt,nt,i,nt,nt,nt
CC(=O)c1cnn(-c2ccccc2)c1C,0,i,i,i,i,nt,nt,nt
O=C1/C(=C/C=C/c2ccccc2)Oc2c1ccc(O)c2CN1CCN(CCO)CC1,-19,i,i,i,i,nt,nt,nt
COC(=O)c1ccccc1NC(=O)C1CCN(C(=O)c2ccc(OC)cc2)CC1,-7,i,i,i,i,i,i,i
SMILES,hERG rescue,KCNK9 inh,KCNQ1 inh,KCNQ1 pot,KCNK3 block,KCNK9 inh conf,Kir2-1 spec,HEK293 Tl ctr
COC(=O)c1ccc(S(=O)(=O)N2CCN(C(c3ccccc3)c3ccccc3)CC2)n1C,-3,i,i,i,i,i,i,i
COc1ccccc1CNC(=O)C/C(C)=N/NC(=O)COc1ccc(C)cc1Br,-3,i,i,i,i,nt,nt,nt
COc1cc(C2/C(=C(\O)c3ccc4c(c3)OCCO4)C(=O)C(=O)N2c2nnc(C)s2)cc(OC)c1OC (centres undefined),-1,i,i,i,i,nt,nt,nt
Cn1cc(S(=O)(=O)N2CCN(c3cccc(Cl)c3)CC2)c(=O)n(C)c1=O,-10,i,i,i,i,i,i,i
Cc1cc(-c2nn(-c3ccccc3F)cc2CNCCc2cnccn2)c(C)s1,-14,i,i,i,i,nt,nt,nt
COc1ccc(NC(=O)CN(C)C(=O)/C=C/c2cn(-c3ccccc3)nc2-c2ccc(C)cc2)cc1,-14,i,i,i,i,nt,nt,nt
CC(C)CNC(=O)N1c2ccccc2Sc2ccccc21,-12,i,i,i,i,i,i,i
Cc1c(Br)ccc(NC(=O)Cn2nc(-c3cccs3)ccc2=O)c1C,-13,i,i,i,i,nt,nt,nt
CCN(CC)c1ccc(/C=C(/C#N)C(=O)NC(C)C)o1,-20,i,i,i,i,nt,nt,nt
Fc1ccccc1-c1cc2ccccc2cn1,nt,nt,nt,nt,i,nt,nt,nt
O=S(=O)(c1ccccc1Br)N(Cc1ccccc1)CC(O)COCc1ccccc1 (centres undefined),nt,nt,nt,nt,i,nt,nt,nt
COc1ccc(C)cc1NC(=O)CC(O)(C(F)(F)F)C(F)(F)F,-15,-9.6*,i,i,i,i,i,i
O=c1c2c(-c3ccccc3)csc2ncn1/N=C/c1cccc([N+](=O)[O-])c1O,-5,i,i,i,i,nt,nt,nt
COc1ccccc1N=Nc1ccc(O)c2ncccc12,2,i,i,i,i,nt,nt,nt
CC(=O)Nc1cccc(-c2cc(C)c3cc4c(cc3n2)OCO4)c1,-6,i,i,i,i,nt,nt,nt

# Screening results from PubChem.
